Data taken from ChEMBL document CHEMBL1142866, “Synthesis and preliminary evaluation of 18F- or 11C-labeled bicyclic nucleoside analogues as potential probes for imaging varicella-zoster virus thymidine kinase gene expression using positron emission tomography” (J Med Chem, 2007).

Key:
Lung [1] = assay: Biodistribution in lung of NMRI mouse assessed as standard uptake value after 2 mins; type: ADME, organism-based; details: in vivo
Heart [2] = assay: Biodistribution in heart of NMRI mouse assessed as standard uptake value after 2 mins; type: ADME, organism-based; details: in vivo
Brain [3] = assay: Biodistribution in brain of NMRI mouse assessed as standard uptake value after 2 mins; type: ADME, organism-based; details: in vivo
Blood [4] = assay: Biodistribution in blood of NMRI mouse assessed as standard uptake value after 2 mins; type: ADME, organism-based; details: in vivo
Kidney [5] = assay: Biodistribution in kidney of NMRI mouse assessed as standard uptake value after 60 mins; type: ADME, organism-based; details: in vivo, 1 h
Liver [6] = assay: Biodistribution in liver of NMRI mouse assessed as standard uptake value after 60 mins; type: ADME, organism-based; details: in vivo, 1 h
[7] = Biodistribution in spleen/pancreas of NMRI mouse assessed as standard uptake value after 60 mins; type: ADME, organism-based; details: in vivo, 1 h
Intestine [8] = assay: Biodistribution in intestine of NMRI mouse after 2 mins; type: ADME, organism-based; details: in vivo
In short: (§1)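 Male NMRI mice (30-40 g) under ketamine/xylazine i.p. anesthesia received 0.1 mL of HPLC-purified 18F tracer (0.1 mCi/mL) or 11C tracer (1 mCi/mL) in water for injection via tail vein. Killed by decapitation at 2 or 60 min (n = 3 per time). Blood, organs and carcass weighed and gamma-counted. %ID = organ cpm/total cpm recovered. Blood mass taken as 7% of body mass. Mean ± SD.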

Brain [9] = assay: Biodistribution in brain of NMRI mouse after 2 mins; type: ADME, organism-based; details: in vivo; in short: as §1
Blood [10] = assay: Biodistribution in blood of NMRI mouse after 2 mins; type: ADME, organism-based; details: in vivo; in short: as §1
[11] = Biodistribution in carcass of NMRI mouse after 2 mins; type: ADME, organism-based; details: in vivo; in short: as §1
[12] = Biodistribution in urine of NMRI mouse after 60 mins; type: ADME, organism-based; details: in vivo, 1 h; in short: as §1
Kidney [13] = assay: Biodistribution in kidney of NMRI mouse after 60 mins; type: ADME, organism-based; details: in vivo, 1 h; in short: as §1
Liver [14] = assay: Biodistribution in liver of NMRI mouse after 60 mins; type: ADME, organism-based; details: in vivo, 1 h; in short: as §1
[15] = Biodistribution in spleen/pancreas of NMRI mouse after 60 mins; type: ADME, organism-based; details: in vivo, 1 h; in short: as §1
Lung [16] = assay: Biodistribution in lung of NMRI mouse after 60 mins; type: ADME, organism-based; details: in vivo, 1 h; in short: as §1
Heart [17] = assay: Biodistribution in heart of NMRI mouse after 60 mins; type: ADME, organism-based; details: in vivo, 1 h; in short: as §1
Intestine [18] = assay: Biodistribution in intestine of NMRI mouse after 60 mins; type: ADME, organism-based; details: in vivo, 1 h; in short: as §1
Brain [19] = assay: Biodistribution in brain of NMRI mouse after 60 mins; type: ADME, organism-based; details: in vivo, 1 h; in short: as §1
Blood [20] = assay: Biodistribution in blood of NMRI mouse after 60 mins; type: ADME, organism-based; details: in vivo, 1 h; in short: as §1
[21] = Biodistribution in carcass of NMRI mouse after 60 mins; type: ADME, organism-based; details: in vivo, 1 h; in short: as §1
Kidney [22] = assay: Biodistribution in kidney of NMRI mouse assessed as standard uptake value after 2 mins; type: ADME, organism-based; details: in vivo
Liver [23] = assay: Biodistribution in liver of NMRI mouse assessed as standard uptake value after 2 mins; type: ADME, organism-based; details: in vivo
[24] = Biodistribution in spleen/pancreas of NMRI mouse assessed as standard uptake value after 2 mins; type: ADME, organism-based; details: in vivo
Lung [25] = assay: Biodistribution in lung of NMRI mouse assessed as standard uptake value after 60 mins; type: ADME, organism-based; details: in vivo, 1 h
Heart [26] = assay: Biodistribution in heart of NMRI mouse assessed as standard uptake value after 60 mins; type: ADME, organism-based; details: in vivo, 1 h
Brain [27] = assay: Biodistribution in brain of NMRI mouse assessed as standard uptake value after 60 mins; type: ADME, organism-based; details: in vivo, 1 h
Blood [28] = assay: Biodistribution in blood of NMRI mouse assessed as standard uptake value after 60 mins; type: ADME, organism-based; details: in vivo, 1 h
[29] = Partition coefficient, log P at pH 7.4; type: physicochemical; details: octanol/water
In short: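 HPLC-purified radiotracer partitioned between 1-octanol and 0.025 M phosphate buffer pH 7.4. Vortexed 2 min at room temperature, centrifuged 5 min, aliquots of both phases gamma-counted. P = octanol cpm/buffer cpm after density and mass correction; n = 6.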

[30] = Drug uptake in human 293T cells transduced with LacZ gene after 1 hr; type: ADME, cell-based; details: hek-293t
In short: (§2)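 Lentivirally transduced 293T cells (VZV-tk or LacZ control) plated in triplicate at 200 000 cells/well. After 24 h, 0.25 mL fresh medium with 5 µCi of the 18F tracer (3 h) or 30 µCi of the 11C tracer (1 h) added; 37 °C, 5% CO2. Cells washed thrice with ice-cold PBS, lysed, gamma-counted. Uptake given as % total radioactivity per mg protein (Bio-Rad assay); n = 3, unpaired two-sided t-test.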

[31] = Drug uptake in human 293T cells transduced with VZV-tk gene after 1 hr; type: ADME, cell-based; details: hek-293t; in short: as §2
Plasma [32] = assay: Metabolic stability in mouse plasma assessed as radioactivity after 2 mins; type: ADME, cell-free
In short: (§3)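 Normal mice given 0.35-0.4 mCi of 11C tracer i.v. and decapitated at 2 or 30 min (plasma; one mouse per time) or 30/60 min (urine). EDTA plasma separated by centrifugation; urine used untreated. Samples spiked with authentic compound and run on Oasis HLB in series with C18, eluted with 0.05 M ammonium acetate/acetonitrile 70:30 at 1 mL/min. 1-mL fractions gamma-counted; intact tracer taken as % recovered radioactivity.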

[33] = Biodistribution in urine of NMRI mouse after 2 mins; type: ADME, organism-based; details: in vivo; in short: as §1
Kidney [34] = assay: Biodistribution in kidney of NMRI mouse after 2 mins; type: ADME, organism-based; details: in vivo; in short: as §1
Liver [35] = assay: Biodistribution in liver of NMRI mouse after 2 mins; type: ADME, organism-based; details: in vivo; in short: as §1
[36] = Biodistribution in spleen/pancreas of NMRI mouse after 2 mins; type: ADME, organism-based; details: in vivo; in short: as §1
Lung [37] = assay: Biodistribution in lung of NMRI mouse after 2 mins; type: ADME, organism-based; details: in vivo; in short: as §1
Heart [38] = assay: Biodistribution in heart of NMRI mouse after 2 mins; type: ADME, organism-based; details: in vivo; in short: as §1
Plasma [39] = assay: Metabolic stability in mouse plasma assessed as radioactivity after 30 mins; type: ADME, cell-free; details: 0.5 h; in short: as §3
[40] = Metabolic stability in mouse urine after 30 mins; type: ADME, tissue-based; details: read-out: Stability; in short: as §3
[41] = Metabolic stability in mouse urine after 60 mins; type: ADME, tissue-based; details: read-out: Stability; in short: as §3
[42] = Ratio of drug uptake in LV-VZVTK-1-P transduced cells to LV-LacZ-I-P transduced 293T cells after 1 hr; type: ADME, cell-based; details: human
In short: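 Lentivirally transduced 293T cells (VZV-tk or LacZ control), plated in triplicate at 200 000 cells/well. After 24 h, given fresh medium with 30 µCi HPLC-purified 11C-labelled tracer per well, then 1 h at 37 °C in 5% CO2. Washed thrice in ice-cold PBS, lysed, gamma-counted, normalized to Bio-Rad protein (% total radioactivity/mg protein). VZV-tk/LacZ ratio, n = 3, unpaired Student t-test.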

[11CH3]Oc1cccc(-c2cc3cn([C@H]4C[C@H](O)[C@@H](CO)O4)c(=O)nc3o2)c1
Drug uptake (Lung [1]): 1
Drug uptake (Heart [2]): 1
Drug uptake (Brain [3]): 0.1
Drug uptake (Blood [4]): 0.8
Drug uptake (Kidney [5]): 0.2
Drug uptake (Liver [6]): 0.7
Drug uptake [7]: 0.1
Drug uptake (Intestine [8]): 25.6 %ID
Drug uptake (Brain [9]): 0 %ID
Drug uptake (Blood [10]): 5.4 %ID
Drug uptake [11]: 25.3 %ID
Drug uptake [12]: 28.2 %ID
Drug uptake (Kidney [13]): 0.3 %ID
Drug uptake (Liver [14]): 3.7 %ID
Drug uptake [15]: 0.1 %ID
Drug uptake (Lung [16]): 0 %ID
Drug uptake (Heart [17]): 0 %ID
Drug uptake (Intestine [18]): 63.7 %ID
Drug uptake (Brain [19]): 0 %ID
Drug uptake (Blood [20]): 0.2 %ID
Drug uptake [21]: 3.5 %ID
Drug uptake (Kidney [22]): 12.4
Drug uptake (Liver [23]): 3.7
Drug uptake [24]: 2.7
Drug uptake (Lung [25]): 0
Drug uptake (Heart [26]): 0
Drug uptake (Brain [27]): 0
Drug uptake (Blood [28]): 0
logD [29]: 1.27
Drug uptake [30]: 0.24%
Drug uptake [31]: 12.8%
Stability (Plasma [32]): 98%
Drug uptake [33]: 0.2 %ID
Drug uptake (Kidney [34]): 21.7 %ID
Drug uptake (Liver [35]): 21.3 %ID
Drug uptake [36]: 2.4 %ID
Drug uptake (Lung [37]): 0.7 %ID
Drug uptake (Heart [38]): 0.5 %ID
Stability (Plasma [39]): 80%
remaining at 0.5 h [40]: 90%
remaining at 1 h [41]: 90%
Ratio [42]: 53
